SMILES strings stand for the structures. The whole screen tested about 190,000 compounds, of which about 1,300 (0.68%) were called active.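 How the source made its calls: active means primary screen inhibition at 20 µM above a set limit (cut at about 50% in these data); inactive means the rest.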 The full list was thinned out, with actives kept by preference.

The test system of the experiment is diaphorase (Clostridium kluyveri). The experiment can be described thus: compounds blocking diaphorase resazurin reduction – biochemical, uHTS, resorufin fluorescence, counter-screen for diaphorase-coupled primary assays, primary screen (AID 1217).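 Further: plate controls were DMSO with full reaction for no effect and wells lacking NADH for full effect.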 The conditions noted are these: diaphorase resazurin-to-resorufin fluorescence, NADH, 16 min; at 20 µM; active compounds read high. An outline of the steps: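 Test system: Clostridium kluyveri diaphorase enzyme / Quantity: diaphorase at 0.14 U/mL in enzyme working solution / Incubation: 16-min room-temperature incubation before reading / Benchmarks: NADH-free wells as positive control, DMSO-only neutral wells / Signal: resorufin fluorescence 544/590 nm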
One may read the inhibition as the relative decrease from the control value, in per cent. Consider `COc1ccccc1N=Nc1c(O)[nH]c(=S)[nH]c1=O`, for which the inhibition is 51.2% (active). For `CN(C)c1nc(N(C)C)nc(N(C#N)CCCl)n1` the value was -15.8% (inactive); for `COc1ccccc1-n1c(O)c(C=NC2CC2)c(=O)[nH]c1=O`, 7.4% (inactive). For `COc1ccccc1N=C1SCCCN1C` the value was 7.6% (inactive); for `COc1cccc(N2C(=O)NC(=O)/C(=C\c3ccc([N+](=O)[O-])s3)C2=O)c1`, 27.2% (inactive); for `COc1ccc(NC(=O)c2cn(CCC#N)nc2-c2ccc([N+](=O)[O-])cc2)cc1`, 1.1% (inactive). In the case of `O=C(Cc1ccccc1)N1CCN(C2CCCCCC2)CC1` it was 19.6% (inactive); in that of `COc1ccc(-c2nn(CCC#N)cc2C(=O)O)cc1`, 0.1% (inactive).

Regarding `Cc1ccc2c(c1)=C/C(=C\c1c(O)[nH]c(=O)[nH]c1=O)C(=O)N=2`, the inhibition is 65.8% (active). For `O=C1N=c2ccccc2=C/C1=C\c1c(O)[nH]c(=S)[nH]c1=O` the value was 20% (inactive).

The record behind these values is PubChem BioAssay AID1217 (Sanford-Burnham Center for Chemical Genomics, 2008).
